Reference: PMC8052682 (Chemical communications (Cambridge, England), 2021)

How the values were obtained:
[1] = test system: MDA-MB-231 breast carcinoma cells; test: Wound-healing; assay type: cell-based; conditions: wound-healing assay, 20-hour time span, six biological replicates
How it was run: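 Scratch-wound migration of MDA-MB-231 breast carcinoma cells followed over 20 h with test compounds (a glycopeptide, a peptide, or heparin) at several concentrations. Migration was scored as relative migration, and the concentration giving maximal inhibition of migration was noted.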

integrin = conditions: ref [3], [20]; cited from earlier work

heparin
concentration at which maximal inhibitory effect on migration is reached [1]: 6 µM
integrin binding relative to heparan sulfate (in words) (integrin): binds more tightly with integrin than heparan sulfate
